According to article PMC9303630 (Journal of Clinical Pharmacology, 2021):
“Also recorded” adds a separate entry of the source. Marks after values point to notes of the source that are not given here.

Key:
[1] = Phase 1 open-label single-dose hepatic impairment PK study of ipatasertib; type: in vivo, human; conditions: for tlast: 100 mg ipatasertib single oral, median (min-max); for AUC0‐∞, Test/Reference geometric mean ratio / Cmax, Test/Reference geometric mean ratio: (90%CI) where printed
How it was run: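 Open-label, parallel-group design: subjects with mild, moderate or severe hepatic impairment (Child-Pugh or NCI-ODWG) vs matched normal-function controls. Single oral 100 mg dose with 240 mL water after ≥8 h fast, then fasting ≥4 h. Plasma was sampled predose to day 15 for parent and M1, assayed with stable-labeled internal standards. Log-transformed AUC0‐∞ and Cmax were compared test vs reference with back-transformed geometric mean ratios and 90% CIs.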

[2] = Safety and tolerability in the hepatic impairment study; type: in vivo, human
[3] = cited from earlier work
[4] = radiolabeled ipatasertib; ref data on file; cited from earlier work
[5] = 100-mg dose of ipatasertib coadministered with itraconazole; cited from earlier work
[6] = not assessed in this study; cited from earlier work
[7] = once daily; combination setting; patients with solid tumors; cited from earlier work
P‐glycoprotein (P‐gp) = conditions: cited from earlier work
CYP3A4 = conditions: cited from earlier work
[8] = cited from earlier work; remark: listed apart in the source
[9] = Mild vs normal, Child-Pugh, listed as ipatasertib
[10] = Mild vs normal, NCI-ODWG, listed as ipatasertib
[11] = Moderate vs normal, Child-Pugh, listed as ipatasertib
[12] = Moderate vs normal, NCI-ODWG, listed as ipatasertib
[13] = Severe vs normal, Child-Pugh, listed as ipatasertib
[14] = Severe vs normal, NCI-ODWG, listed as ipatasertib
[15] = moderate or severe hepatic impairment, either method of classification

CC(C)NC[C@@H](C(=O)N1CCN(c2ncnc3c2[C@H](C)C[C@H]3O)CC1)c1ccc(Cl)cc1 [Ipatasertib]
tlast ([1]; Child-Pugh, Healthy (N = 13)): 120.0 (72.0‐120.4) h | tlast ([1]; Child-Pugh, Mild (N = 8)): 120.0 (48.0‐168.0) h | tlast ([1]; Child-Pugh, Moderate (N = 8)): 216.0 (146.5‐334.5) ^b h | tlast ([1]; Child-Pugh, Severe (N = 7)): 192.2 (167.7‐336.0) ^c h | tlast ([1]; NCI-ODWG, Healthy (N = 21)): 120.0 (48.0‐240.0) h | tlast ([1]; NCI-ODWG, Mild (N = 5)): 144.1 (96.0‐168.0)^c h | tlast ([1]; NCI-ODWG, Moderate (N = 5)): 240.8 (168.0‐334.5)^c h | tlast ([1]; NCI-ODWG, Severe (N = 5)): 216.4 (167.7‐336.0) h | systemic exposure compared to normal hepatic function ([1]; Child-Pugh mild hepatic impairment): comparable; also recorded: no appreciable difference | apparent plasma clearance lower than normal hepatic function ([1]; Child-Pugh moderate): ≈ 2.5 fold | apparent volume of distribution lower than normal hepatic function ([1]; Child-Pugh moderate): ~1.6 fold | mean elimination t1/2 longer than normal hepatic function ([1]; Child-Pugh moderate): ≈ 1.7 fold | increase in systemic exposure (AUC0‐∞) compared to normal hepatic function ([1]; Child-Pugh moderate hepatic impairment): ≈ 2 fold | apparent plasma clearance lower than normal hepatic function ([1]; Child-Pugh severe): ≈ 2.9 fold | apparent volume of distribution lower than normal hepatic function ([1]; Child-Pugh severe): ~2.1 fold | mean elimination t1/2 longer than normal hepatic function ([1]; Child-Pugh severe): ~1.5 fold | increase in systemic exposure (AUC0‐∞) compared to normal hepatic function ([1]; Child-Pugh severe hepatic impairment): ~3 fold | AUC0‐∞, Test/Reference geometric mean ratio ([1]; Mild vs normal, Child-Pugh): 89.5% | Cmax, Test/Reference geometric mean ratio ([1]; Mild vs normal, Child-Pugh): 98.6% | AUC0‐∞, Test/Reference geometric mean ratio [1, 9]: 89.5 (65.1‐123.2) % | Cmax, Test/Reference geometric mean ratio [1, 9]: 98.6 (52.8‐184.0) % | AUC0‐∞, Test/Reference geometric mean ratio ([1]; Mild vs normal, NCI-ODWG): 153.6% | Cmax, Test/Reference geometric mean ratio ([1]; Mild vs normal, NCI-ODWG): 101.1% | AUC0‐∞, Test/Reference geometric mean ratio [1, 10]: 153.6 (87.7‐269.2) % | Cmax, Test/Reference geometric mean ratio [1, 10]: 101.1 (35.9‐284.8) % | AUC0‐∞, Test/Reference geometric mean ratio ([1]; Moderate vs normal, Child-Pugh): 261.5% | Cmax, Test/Reference geometric mean ratio ([1]; Moderate vs normal, Child-Pugh): 184.1% | AUC0‐∞, Test/Reference geometric mean ratio [1, 11]: 261.5 (191.2‐357.5) % | Cmax, Test/Reference geometric mean ratio [1, 11]: 184.1 (112.2‐302.0) % | AUC0‐∞, Test/Reference geometric mean ratio ([1]; Moderate vs normal, NCI-ODWG): 339.1% | Cmax, Test/Reference geometric mean ratio ([1]; Moderate vs normal, NCI-ODWG): 198.1% | AUC0‐∞, Test/Reference geometric mean ratio [1, 12]: 339.1 (241.7‐475.6) % | Cmax, Test/Reference geometric mean ratio [1, 12]: 198.1 (109.5‐358.4) % | AUC0‐∞ higher than normal hepatic function ([1]; NCI-ODWG mild): ≈ 1.5 fold | Cmax compared to normal hepatic function ([1]; NCI-ODWG mild): similar | AUC0‐∞, Test/Reference geometric mean ratio ([1]; Severe vs normal, Child-Pugh): 298.1% | Cmax, Test/Reference geometric mean ratio ([1]; Severe vs normal, Child-Pugh): 163.8% | AUC0‐∞, Test/Reference geometric mean ratio [1, 13]: 298.1 (228.4‐389.0) % | Cmax, Test/Reference geometric mean ratio [1, 13]: 163.8 (86.4‐310.3) % | AUC0‐∞, Test/Reference geometric mean ratio ([1]; Severe vs normal, NCI-ODWG): 267.0% | Cmax, Test/Reference geometric mean ratio ([1]; Severe vs normal, NCI-ODWG): 155.2% | AUC0‐∞, Test/Reference geometric mean ratio [1, 14]: 267.0 (195.6‐364.3) % | Cmax, Test/Reference geometric mean ratio [1, 14]: 155.2 (70.7‐340.9) % | Tmax ([1]; human, plasma, po, 100 mg, median tmax, across all the groups, single oral 100-mg dose, Child-Pugh): 30 to 60 min | AUC0‐∞ increase compared to normal hepatic function [1, 15]: ~3 fold | Cmax increase compared to normal hepatic function [1, 15]: ≈ 2 fold | total AEs reported ([2]; all 36 subjects): 12 AEs | discontinuation due to AEs ([2]; in vivo): no subjects were discontinued | AEs reported ([2]; mild hepatic impairment): 3 AEs | subjects with AEs ([2]; mild hepatic impairment): 2 subjects | AEs reported ([2]; moderate hepatic impairment): 3 AEs | subjects with AEs ([2]; moderate hepatic impairment): 3 subjects | AEs reported ([2]; normal hepatic function): 1 AE | subjects with AEs ([2]; normal hepatic function): 1 subject | AE of orthostatic hypotension assessed as severe (grade 3) ([2]; one subject with moderate hepatic impairment): 1 AE | AEs reported ([2]; severe hepatic impairment): 5 AEs | subjects with AEs ([2]; severe hepatic impairment): 3 subjects | overall safety and tolerability ([2]; single oral dose of 100 mg, normal hepatic function and hepatic impairment): generally safe and well tolerated | median half‐life (t1/2) ([3]; 400-mg dose in patients): ≈ 45 hours | dose proportionality ([3]; single dose, doses of 100 to 800 mg, dose escalation study): close to dose proportionality | parent drug eliminated in urine [4]: ≈ 8% | total administered dose eliminated in urine [4]: ≈ 19% | increase of ipatasertib exposures with itraconazole [5]: ≈ 5 fold | overall mean percentage unbound in human plasma [6]: 63.6% | maximum tolerated dose [7]: 400 mg | substrate of P‐glycoprotein (P‐gp) (P‐glycoprotein (P‐gp)): substrate | substrate of CYP3A4 (CYP3A4): sensitive substrate

O=C(c1ccc(F)c(F)c1Nc1ccc(I)cc1F)N1CC(O)([C@@H]2CCCCN2)C1 [cobimetinib]
exposure in subjects with normal and mildly impaired hepatic function [8]: comparable exposure

COc1cc2ncnc(Nc3ccc(F)c(Cl)c3)c2cc1NC(=O)/C=C/CN1CCCCC1 [dacomitinib]
exposure in subjects with normal and mildly impaired hepatic function [8]: comparable exposure

CCN(CC)CCNC(=O)c1c(C)[nH]c(/C=C2\C(=O)Nc3ccc(F)cc32)c1C [sunitinib]
exposure in subjects with normal and mildly impaired hepatic function [8]: comparable exposure

CC1(C)CCC(CN2CCN(c3ccc(C(=O)NS(=O)(=O)c4ccc(NCC5CCOCC5)c([N+](=O)[O-])c4)c(Oc4cnc5[nH]ccc5c4)c3)CC2)=C(c2ccc(Cl)cc2)C1 [venetoclax]
exposure in subjects with normal and mildly impaired hepatic function [8]: comparable exposure
